Bioassay records (PubChem BioAssay)
Compounds with a hit are over-represented: about 5.7% of the library has one in this group of screens.
Calb FLC: C. albicans growth modulation with fluconazole; C. albicans CaCi-2 (fluconazole-resistant clinical isolate) + fluconazole, Alamar Blue growth, 48 h; growth inhibition, % (test concentration not listed); hit rate 0.57% among 300,000;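 active = growth inhibition above about 58% in most replicates, limit read from the data, passing the limit was not always enough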;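 note: all wells also contain fluconazole at 8 µg/ml as a sub-toxic cotreatment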
Beta cell apopt: beta cell apoptosis inhibition. INS-1E cytokine-induced death, ATP luminescence, 48 h; percent of positive-control rescue, neutral wells zero. protection from apoptosis, % (concentration not given with the values). hit rate 0.8% among 300,000;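 active = Every replicate reaches about 75%, or at least half do and their mean reaches it too, limit read from the data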;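 note: higher means more ATP so stronger rescue from cytokine killing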
T cruzi repl: blocks replication of Trypanosoma cruzi; AID 1885; hit rate 1.4% among 300,000; inhibition, % (concentration not given with the values); T. cruzi beta-gal in NIH3T3, luminescence, 90 h;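 active = mean inhibition across valid replicates above about 55%, limit read from the data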;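 note: signal also drops with host cell toxicity which is not excluded here; higher percent means less beta-gal luminescence so fewer parasites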
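Material: NIH/3T3 host cells with β-galactosidase reporter T. cruzi; Input: 5,000 host fibroblasts per well; Medium: DMEM, 2% fetal bovine serum; Compound: 50 nL DMSO compound solution per well; Schedule: 3 h host attachment, then at least 90 h co-culture; Detection: luminescent β-galactosidase signal after 60 min lysis.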
CSC inhib: cancer stem cell inhibition. cancer stem cell-like cells viability, luminescence. inhibition, % at 7.5 µM. hit rate 1.1% among 300,000. AID 2717; in the data active = inhibition above about 75%; tested in HMLE shEcad cells
SKKanGAS inh: SKKanGAS growth inhibition; S. pyogenes SKKanGAS, kanamycin growth, BacTiter-Glo, 6 h; AID 1662; inhibition, % at 7.5 µM; hit rate 1.3% among 300,000;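 active = mean replicate score, as percent of positive control median, at least 50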;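 note: strain carries kanamycin resistance gene driven by streptokinase promoter and grows in 40 µg/ml kanamycin; loss of luminescence reflects streptokinase promoter inhibition or plain growth inhibition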
Mdm2 MdmX PPI: inhibitors of human Mdm2/MdmX interaction | hit rate 3% among 330,000 | AID 485346 | SaOS-2 split-luciferase Mdm2/MdmX complementation, luminescence | inhibition, % at 8 µM;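 active = inhibition of at least 50% at 8 µM in the primary screen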
Mdm2-MdmX conf: human Mdm2/MdmX binding inhibition, confirmed; inhibition, % at 8 µM; luminescent assay; shares compounds with Mdm2 MdmX PPI; hit rate 55% among 10,000; AID 489028; in the data active = inhibition above about 40%
FLuc counter: full-length luciferase inhibition in Mdm2/MdmX counter-screen; shares compounds with Mdm2 MdmX PPI; SaOS-2 full-length luciferase counterscreen, luminescence; inhibition, % at 8 µM; hit rate 77% among 6,200; AID 504607;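 active = mean inhibition at 8 µM reaching about 37%, which flags the compound as non-specific, limit read from the data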;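 note: p53-null SaOS-2 cells with luciferase driven by a doxycycline-inducible promoter; compound on cells about two nights before reading with doxycycline added after day one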
Numbers stand for hits.

Screening CSc1ccccc1NC(=O)COC(=O)CCc1ccccc1 returned Calb FLC inactive, Beta cell apopt inactive, T cruzi repl inactive, CSC inhib inactive, SKKanGAS inh inactive and Mdm2 MdmX PPI inactive.
CCCn1c(SCC(=O)NCc2ccc3c(c2)OCO3)n[nH]c1=O was read as Beta cell apopt inactive and Mdm2 MdmX PPI inactive.
O=C(Nc1ccccc1F)c1ccc(COc2ccc(Cl)cc2Cl)o1 was read as Calb FLC inactive, Beta cell apopt inactive, T cruzi repl inactive, CSC inhib inactive, SKKanGAS inh inactive and Mdm2 MdmX PPI inactive.
For N/C(=N\OC(=O)c1ccc2c(c1)OCO2)c1cccc(Br)c1 the results were Calb FLC inactive, Beta cell apopt inactive, T cruzi repl inactive, CSC inhib inactive, SKKanGAS inh inactive and Mdm2 MdmX PPI inactive.
`Cc1ccc(C2C3=C(CC(C)(C)CC3=O)OC3=C2C(=O)CC(C)(C)C3)cc1` gave Calb FLC inconclusive, Beta cell apopt inactive, T cruzi repl inactive, CSC inhib inactive, SKKanGAS inh inactive and Mdm2 MdmX PPI inactive.
COC(=O)c1ccc2c(c1)C(C)(C)C(/C=C/c1ccccc1O)=[N+]2C was read as Calb FLC inactive, Beta cell apopt inactive, T cruzi repl 74, CSC inhib 78, SKKanGAS inh inactive, Mdm2 MdmX PPI 71, Mdm2-MdmX conf 100 and FLuc counter 52.
Screening COc1cc(/C=C(\C#N)C(=O)NC2CCCCC2C)ccc1OS(=O)(=O)c1ccc(C)cc1 (stereo not drawn) returned Calb FLC inactive, Beta cell apopt inactive, T cruzi repl inactive, CSC inhib 156.7, SKKanGAS inh inactive, Mdm2 MdmX PPI 100.3 and Mdm2-MdmX conf inactive.
`C=CC[C@@H](CC(=O)N[C@@H](CO)Cc1ccccc1)C(=O)NC[C@@H](OC(=O)[C@@H](CC=C)Cc1ccc(F)cc1)c1ccccc1` gave Beta cell apopt inactive, CSC inhib inactive, Mdm2 MdmX PPI 52 and Mdm2-MdmX conf inactive.
CCc1ccc(-n2c(SCC(=O)c3ccc4c(c3)NC(=O)CO4)nc3ccccc3c2=O)cc1 was read as Calb FLC inactive, Beta cell apopt inactive, T cruzi repl inactive, CSC inhib inactive, SKKanGAS inh inactive, Mdm2 MdmX PPI 64 and Mdm2-MdmX conf inactive.
For CCOC(=O)c1c(-c2ccccc2)oc2ccc(O)c(CN3CCN(C)CC3)c12 the results were Calb FLC inactive, Beta cell apopt inactive, T cruzi repl inactive, CSC inhib inactive, SKKanGAS inh inactive, Mdm2 MdmX PPI 50.8, Mdm2-MdmX conf 45.5 and FLuc counter 59.2.
`CCOc1ccc(NC(=O)c2nnn(CC(=O)Nc3ccccc3OCC)c2N)cc1` gave Calb FLC inactive, Beta cell apopt inactive, T cruzi repl inactive, CSC inhib inactive, SKKanGAS inh inactive and Mdm2 MdmX PPI inactive.
Screening CCCOc1ccccc1C1CC(=O)NC2=C1C(=O)CCC2 (stereo not drawn) returned Calb FLC inactive, Beta cell apopt inactive, T cruzi repl inactive, CSC inhib inactive, SKKanGAS inh inactive, Mdm2 MdmX PPI 58, Mdm2-MdmX conf 56 and FLuc counter 48.
Screening O=C(c1ccc(N2CCCC2=O)cc1)N1CCN(c2ccccc2F)CC1 returned Calb FLC inactive, Beta cell apopt inactive, T cruzi repl inactive, CSC inhib inactive, SKKanGAS inh inactive and Mdm2 MdmX PPI inactive.
For O=C(CSc1nnc(NC(=O)c2ccccc2F)s1)NCC1CCCO1 (stereo not drawn) the results were Calb FLC inactive, Beta cell apopt inactive, T cruzi repl inactive, CSC inhib inactive, SKKanGAS inh inactive and Mdm2 MdmX PPI inactive.
For CCc1c(C2(O)CCCCC2)[nH]c2ncccc12 the results were Beta cell apopt inactive, CSC inhib inactive and Mdm2 MdmX PPI inactive.
For N=c1c2c(-c3ccccc3)c(-c3ccccc3)n(Cc3ccccc3)c2ncn1CCCn1ccnc1 the results were Calb FLC inactive, Beta cell apopt inactive, T cruzi repl 60, CSC inhib inactive, SKKanGAS inh inactive, Mdm2 MdmX PPI 100, Mdm2-MdmX conf 90 and FLuc counter inactive.
CCc1ccc(/C=N/NC(=O)c2cc(C3CC3)nc3ccc(Br)cc23)s1 was read as Calb FLC inactive, Beta cell apopt inactive, T cruzi repl inactive, CSC inhib inactive, SKKanGAS inh inactive, Mdm2 MdmX PPI 63.2, Mdm2-MdmX conf 55.0 and FLuc counter 53.5.
Cc1ccc(NC(=O)O/N=C/c2ccc(N(C)C)cc2)cc1 was read as Calb FLC inactive, Beta cell apopt inactive, T cruzi repl inactive, CSC inhib inactive, SKKanGAS inh inactive and Mdm2 MdmX PPI inactive.
Screening Cc1nnc2ccc(-c3cccc(NS(=O)(=O)c4ccccc4Cl)c3)nn12 returned Calb FLC inactive, Beta cell apopt inactive, T cruzi repl inactive, CSC inhib inactive, SKKanGAS inh inactive, Mdm2 MdmX PPI 56.3, Mdm2-MdmX conf 57.0 and FLuc counter 55.5.
`COC(=O)c1[nH]c2ccc(F)cc2c1NS(=O)(=O)c1ccc(OC)cc1` gave Calb FLC inactive, Beta cell apopt inactive, T cruzi repl inactive, CSC inhib inactive, SKKanGAS inh inactive, Mdm2 MdmX PPI 57.1, Mdm2-MdmX conf 57.6 and FLuc counter 62.0.
Screening CCN1CCN(c2ccc(S(=O)(=O)N3CCCCC3)cc2NC(=O)c2ccc([N+](=O)[O-])o2)CC1 returned Calb FLC inactive, Beta cell apopt 102, T cruzi repl 60, CSC inhib inactive, SKKanGAS inh inactive, Mdm2 MdmX PPI 53 and Mdm2-MdmX conf inactive.
Screening O=C(NCc1ccccc1)c1ccc2c(=O)[nH]c3c(C(=O)NCC4CCCO4)sc(=S)n3c2c1 (stereo not drawn) returned Calb FLC inactive, Beta cell apopt inactive, T cruzi repl inactive, CSC inhib inactive, SKKanGAS inh inactive and Mdm2 MdmX PPI inactive.
`CCOc1cc(/C=N/NC(=O)N/N=C/c2ccc(O)c(OCC)c2)ccc1O` gave Calb FLC inactive, Beta cell apopt inactive, T cruzi repl inactive, CSC inhib inactive, SKKanGAS inh inactive, Mdm2 MdmX PPI 60, Mdm2-MdmX conf 49 and FLuc counter 81.
`NC(=O)[C@@H]1CC2(CC(c3cccc(NC(=O)CC(c4ccccc4)c4ccccc4)c3)=NO2)CN1C(=O)c1ccc(Cl)cc1` (stereo partly drawn) gave Calb FLC inactive, Beta cell apopt inactive, T cruzi repl 57, CSC inhib inactive, SKKanGAS inh inactive, Mdm2 MdmX PPI 52 and Mdm2-MdmX conf inactive.
